Screens from PubChem BioAssay.
APJ antagonist: antagonists of human APJ apelin receptor; P35414; CHO-K1 APJ beta-arrestin complementation, luminescence; inhibition, % at 20 µM; 330,000 compounds, 0.32% hits; AID 2521;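 active = inhibition above about 40% at 20 µM, limit read from the data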;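 also: cells challenged with 10 nM apelin-13 agonist together with compound; plate controls were apelin-13 plus DMSO wells for no effect and DMSO wells lacking apelin-13 for full effect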
APJ agonist: activates the human apelin receptor APJ. P35414. CHO-K1 APJ PathHunter beta-arrestin, luminescence; 0% DMSO wells, 100% apelin. activation, % at 20 µM. 330,000 compounds, 0.11% hits;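 active = activation more than six SD over the plate average, tested at 20 µM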;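 also: 0% = DMSO alone and 100% = apelin-13 at 10 nM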
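assay system = CHO-K1 APJ beta-arrestin complementation cell line | input = cell density 1000 per well | dosing = compound 20 µM once, DMSO 1% | timing = compound 90 min 25 °C, reagent 1 h | measured by = luminescence from split beta-galactosidase complementation, Galacton Star/Emerald II substrate | read-out basis = APJ agonist activity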
CCR6 antagonist: blocks CCL20-driven beta-arrestin recruitment at human CCR6; P51684; CHO-K1 CCR6 PathHunter beta-arrestin, luminescence, CCL20-stimulated; inhibition, % at 20 µM; 340,000 compounds, 0.49% hits;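 active = compounds whose inhibition of the agonist-driven luminescence signal at 20 µM reaches about 50%, limit read from the data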;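 also: cells stimulated with CCL20 at 14 nM final; plate controls were DMSO with CCL20 for no effect and DMSO without agonist for full effect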
GAA850 FXN act: increases GAA850 frataxin promoter reporter activity. HEK293 lucGAA850 FXN promoter luciferase reporter, 24 h; percent of 10 µM SAHA response. activation, % at 6 µM. 360,000 compounds, 0.56% hits;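 active = activation above the average of all compounds screened plus 3 SD, cutoff fixed separately per campaign, cut at about 7.5% in these data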;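 also: 0% = DMSO wells and 100% = 10 µM SAHA wells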
EBI2 block: EBI2 (human) antagonism. P32249. inhibition, % at 5 µM. EBI2 beta-arrestin recruitment, luminescence, 7a,25-OHC stimulated. 360,000 compounds, 0.81% hits; in the data active = inhibition above about 38%;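 also: enzyme fragment complementation signal reports receptor beta-arrestin coupling in cells; 0% = agonist plus DMSO wells and 100% = wells without agonist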
CXCR6 block: inhibitors of human CXCR6 receptor; CHO-K1 PathHunter CXCR6 beta-arrestin, luminescence; AID 602244; 360,000 compounds, 0.36% hits; inhibition, % at 20 µM; O00574; in the data active = inhibition above about 34%, passing the limit was not always enough;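 also: antagonist mode with CXCL16 agonist at 10 nM final; 0% = 10 nM CXCL16 with DMSO and 100% = unstimulated wells without agonist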
Target sequence (O00574 whole entry, looked up): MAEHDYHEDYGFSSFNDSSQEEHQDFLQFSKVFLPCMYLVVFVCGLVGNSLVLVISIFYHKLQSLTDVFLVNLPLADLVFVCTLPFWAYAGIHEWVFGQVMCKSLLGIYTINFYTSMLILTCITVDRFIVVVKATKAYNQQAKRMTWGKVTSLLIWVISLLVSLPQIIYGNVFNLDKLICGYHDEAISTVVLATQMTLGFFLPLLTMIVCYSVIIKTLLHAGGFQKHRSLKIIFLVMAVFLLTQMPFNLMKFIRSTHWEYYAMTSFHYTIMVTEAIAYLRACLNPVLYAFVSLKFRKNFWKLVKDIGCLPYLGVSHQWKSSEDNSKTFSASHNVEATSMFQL
EBI2 conf: confirmation of human EBI2 receptor antagonists; inhibition, % at 5 µM; AID 651997; EBI2 beta-arrestin luminescence, 7a,25-OHC antagonism; 2,400 compounds, 29% hits; shares compounds with EBI2 block;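 active = inhibition of at least 50%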
EBI2 agonist: EBI2 agonism counter-screen; shares compounds with EBI2 block; EBI2-expressing cells, agonist mode, luminescence, 60 min; 0% vehicle, 100% 7α,25-dihydroxycholesterol control; activation, % at 5 µM; 2,400 tested, under 10 active;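 active = activation of at least 50%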
bGal counter: counter-screen for EBI2 antagonists: E. coli beta-galactosidase inhibition; shares compounds with EBI2 block; purified beta-galactosidase, luminescent Galacton Star, 15 min; inhibition, % at 5 µM; 2,400 compounds, 1% hits; AID 652176;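 active = replicate-average signal at least 3 plate SD below neutral wells, shown as high inhibition, flagging enzyme-inhibiting false positives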;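 also: 0% = DMSO wells with enzyme and 100% = wells lacking enzyme; higher means stronger loss of beta-gal luminescence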
Active calls of the source: *; · = no result shown. An excerpt weighted towards active compounds, which were near 2% of everything screened.

SMILES	APJ antagonist	APJ agonist	CCR6 antagonist	GAA850 FXN act	EBI2 block	CXCR6 block	EBI2 conf	EBI2 agonist	bGal counter
OC1CCN(c2cc(-c3ccccc3)nc3cc(-c4ccc(F)cc4)nn23)CC1	-15	3	5	2	36	7	·	·	·
O=C(NCC(c1ccccc1Cl)N1CCCC1)C1CCN(C(=O)Nc2ccccc2)CC1 (centres undefined)	-5	-4	10	-2	53*	-2	14	0	-13
CCCc1nc2ccc(NC(=O)c3cccs3)cc2c(=O)n1Cc1ccc(Cl)cc1	6	-2	-9	2	43*	2	20	3	6
Cc1ccc(SCC(=O)N2CCN(S(=O)(=O)c3cccs3)CC2)cc1	5	-3	8	0	76*	-1	49	-1	-8
Cc1ccc(S(=O)(=O)N2CCN(C(=O)c3cc(=O)c4ccccc4o3)CC2)cc1	14	-2	11	0	46*	0	39	1	9
CCOC(=O)c1c(NC(=O)COc2cccc3c2CCN(C)C3=O)sc2c1CCC2	-13	-2	-1	-1	51*	-6	10	-2	-11
COc1ccc([C@H]2CC(=O)C=C(c3ccc4ncccc4c3)C2)cc1	-6	-1	17	-1	82*	7	58*	0	8
CC(C)(C)OC(=O)Nc1ccccc1-n1nnnc1C(C(=O)c1ccc(F)cc1)N1CCN(c2ccccn2)CC1 (centres undefined)	·	·	·	·	1	·	·	·	·
COc1ccc(C(N)c2csc(Nc3nncc4ccccc34)n2)cc1 (centres undefined)	·	·	·	0	-14	-15	·	·	·
CCCn1c(N)c(N(CCOC)C(=O)COC(=O)COc2c(C)cc(C)cc2C)c(=O)[nH]c1=O	·	·	·	2	0	4	·	·	·
COc1cc(/C=C/C(=O)c2ccc(NS(=O)(=O)c3ccc(C)cc3)cc2)cc(OC)c1O	·	·	27	0	27	4	·	·	·
CC1=NNC(=O)C1CC(=O)N/N=C/C(Br)=C/c1ccccc1 (centres undefined)	15	3	1	4	-14	1	·	·	·
CC(C)N(C(=O)COC(=O)c1ccccc1C(=O)c1ccc(Cl)c([N+](=O)[O-])c1)C(C)C	6	-2	27	1	46*	20	38	0	8
Cn1cccc1C(=O)NC(=O)COC(=O)c1ccc(S(C)(=O)=O)c([N+](=O)[O-])c1	-1	13	18	7	-6	2	·	·	·
CCOC(=O)c1c(NC(=O)C2=C(C)NC(=S)NC2c2ccc(C)cc2)sc(C)c1C (centres undefined)	9	-3	12	5	92*	10	48	-2	-13
CCOc1ccc(-c2nnc(SCC(=O)O)n2Cc2ccccc2)cc1	7	-2	-12	1	-8	2	·	·	·
Cc1ccc(N2CC(C(=O)Nc3nnc(SCC(=O)N4CCOCC4)s3)CC2=O)cc1 (centres undefined)	15	-2	0	0	-6	1	·	·	·
COc1ccc(/C=C2\SC(=NCc3ccccc3)NC2=O)cc1	5	-1	10	-2	47*	-8	39	2	4
C#Cc1ccc([C@@H]2C=C(C(=O)N3CCN(Cc4ccccc4)CC3)O[C@H](OCC)[C@H]2CCCO)cc1	11	3	11	-2	24	3	·	·	·
O=C(CN1CCN(Cc2ccccc2)CC1)N/N=C/c1ccc(Br)s1	-7	-1	1	2	44*	-4	33	2	2
O=C(COc1ccc(Br)cc1F)N1CCN(c2ncccn2)CC1	6	-2	1	0	46*	3	27	0	6
Cn1c(O)c(C2=c3ccccc3=NC2=O)[nH]c1=S	8	-4	·	3	-8	33	·	·	·
COc1ccc(NC(=O)c2ccc(C(=O)c3cc(OC)ccc3OC)cc2)cc1	2	-3	6	-2	48*	-5	6	0	6
COc1ccc(Nc2cc(Nc3cc(OC)c(OC)c(OC)c3)ncn2)cc1	-6	-1	2	4	7	-7	·	·	·
CCOc1cc(/C=N/NC(=O)c2ccc(CN3CCOCC3)cc2)ccc1OCc1ccccc1	-3	4	-4	-8	55*	1	60*	-1	-20
SMILES	APJ antagonist	APJ agonist	CCR6 antagonist	GAA850 FXN act	EBI2 block	CXCR6 block	EBI2 conf	EBI2 agonist	bGal counter
COc1ccc(-n2nnnc2C(c2cccc(OC)c2OC)N2CCN(C/C=C/c3ccccc3)CC2)cc1 (centres undefined)	·	·	·	·	17	18	·	·	·
Cc1cccc2c1-c1sc(C(=O)N3CCCCC3)cc1CO2	8	-3	16	6	78*	-12	71*	0	4
CCOc1ccc(NC(=S)Nc2ccc(OCc3ccccc3)cc2)cc1	8	5	14	-1	58*	-4	36	0	-13
N#Cc1ccc(Oc2ccc(S(=O)(=O)N3CCOCC3)cn2)cc1	-30	-3	5	-1	5	-1	·	·	·
Cc1cccc(C)c1NC(=O)Nc1nnc([C@@H]2C[C@H](O)[C@@H](CO)O2)s1	·	·	·	0	0	0	·	·	·
Cc1ccc(-c2nc3ncccn3c2Nc2ccccc2C)o1	3	-3	3	1	0	1	·	·	·
O=C(NCc1ccc(Cl)cc1)C1CCN(S(=O)(=O)c2cccnc2)CC1	-6	7	-2	0	50*	-1	23	1	4
O=C(/C=C/c1ccc(Cl)c(Cl)c1)N1CCOCC1	22	4	2	5	57*	-2	55*	-1	-20
O=C(CCCN1C(=O)/C(=C/c2cccs2)SC1=S)NNC(=O)c1ccc(F)cc1	15	-3	19	-1	63*	14	19	-2	-11
CC(c1ccccc1)N(CCC(c1ccccc1)C1CCOC(C)(C)C1)C(=O)c1ccco1 (centres undefined)	-14	2	30	-1	44*	4	10	2	8
Cc1cc(C)c2c(=O)n(CC(=O)Nc3ccc(Br)c(C)c3)sc2n1	-2	3	8	2	13	-10	·	·	·
Cc1c(C(=O)N2CCCCC2)c(S(=O)(=O)NCCc2ccc(Cl)cc2)c(C)n1C	10	-3	13	2	-2	3	·	·	·
CCCCn1nnnc1C(c1ccccc1OC(F)(F)F)N1CCN(C/C=C/c2ccccc2)CC1 (centres undefined)	·	·	·	·	68*	19	58*	0	8
CCOC(=O)N1CCN(S(=O)(=O)c2c(C)nc3sccn3c2=O)CC1	16	-6	6	2	-3	3	·	·	·
CC1(Cc2cc(Cl)ccc2C(F)(F)F)C(=O)Nc2cc(F)ccc21 (centres undefined)	·	·	·	0	-1	-2	·	·	·
Cc1ccccc1OCC1Cn2c(nc3c2c(=O)n(C)c(=O)n3C)O1 (centres undefined)	11	0	2	0	4	8	·	·	·
